Compound activity deposited in PubChem BioAssay by several laboratories.
Lipid droplet – hepatic lipid droplet formation modulation | AML12 mouse hepatocytes, oleate lipid droplets, BODIPY imaging | AID 1656 | 0.4% of 240,000 active | inhibition, % at 6.5 µM;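 active = lipid droplet intensity inhibited by at least 50%, with more than 500 cells counted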
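Test system: AML12 hepatocytes (mouse); reagent: oleate loading, 100 µM; dosing: one dose, 6.5 µM compound; incubation: overnight exposure; signal: fluorescence imaging, 20x objective, two fields per well; read-out basis: % inhibition of corrected integrated BODIPY droplet signal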
HSF-1 act – increases HSF-1 driven luciferase reporter signal; NIH3T3-HGL HSF-1 luciferase reporter, MG132, 8 h; 100% = twice DMSO control signal; activation, % at 9 µM; 1.7% of 300,000 active;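 active = mean replicate activation of at least 50% with a set share of replicates each reaching 50%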;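 also: 0% = median of the neutral control wells and 100% = twice that signal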
HSF1 inhib – HSF1 inhibition; NIH3T3-HGL HSE-luciferase, MG132-induced, luminescence 8 h; hits give low values; activity change, negative = inhibition, % at 7.5 µM (by protocol); 0.77% of 300,000 active; AID 2098;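 active = more than half of replicate wells show activity change below -50%, luminescence cut by over half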;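 also: luciferase reports HSF-1 transcriptional activity via heat shock element; 0% = median of DMSO wells and -100% = zero luminescence signal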
PHOSPHO1 inh – PHOSPHO1 (human) inhibition; Q8TCT1; recombinant PHOSPHO1, absorbance phosphatase assay; inhibition, % at 13.3 µM; 1.1% of 290,000 active; in the data active = inhibition above about 60%
CHT allo act – allosterically activates the human high affinity choline transporter. Q9GZV3. CHT-expressing cells, membrane potential dye, choline EC20; hits give high values; LV-AA mutant CHT in HEK293 cells. B-score at 10 µM. 0.49% of 310,000 active;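 active = initial fluorescence not abnormally high and integrated response B-score, plate-corrected, over 3 SD above library mean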
Target sequence (Q9GZV3 whole entry, looked up): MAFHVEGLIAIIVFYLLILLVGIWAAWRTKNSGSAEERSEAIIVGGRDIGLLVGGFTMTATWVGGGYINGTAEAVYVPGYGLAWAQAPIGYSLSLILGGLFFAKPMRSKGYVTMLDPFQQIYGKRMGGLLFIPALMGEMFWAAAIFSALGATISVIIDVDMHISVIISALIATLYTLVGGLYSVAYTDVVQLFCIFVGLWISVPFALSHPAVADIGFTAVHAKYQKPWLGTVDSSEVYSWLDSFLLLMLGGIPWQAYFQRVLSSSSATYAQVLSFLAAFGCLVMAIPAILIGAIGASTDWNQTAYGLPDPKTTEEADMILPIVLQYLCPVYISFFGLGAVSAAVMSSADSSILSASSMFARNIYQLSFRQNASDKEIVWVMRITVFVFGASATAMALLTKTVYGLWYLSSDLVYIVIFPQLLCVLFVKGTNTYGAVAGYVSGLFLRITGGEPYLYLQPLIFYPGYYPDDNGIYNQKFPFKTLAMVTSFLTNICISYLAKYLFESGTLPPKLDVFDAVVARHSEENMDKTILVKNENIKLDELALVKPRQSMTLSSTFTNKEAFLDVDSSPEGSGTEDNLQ
CHT block – inhibitors of human choline transporter CHT | Q9GZV3 | CHT-expressing cells, membrane potential dye, choline response; hits give low values | B-score at 10 µM | 0.86% of 310,000 active;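 active = B-score over 3 SD under the library average, and starting fluorescence ratio not unusually high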;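 also: choline stimulus applied at its EC90 after an EC20 pre-addition; B-score computed on integrated fluorescence ratio after choline addition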
CHT activ conf – human CHT activation, confirmatory screen; shares compounds with CHT allo act; CHT-expressing cells, membrane potential dye fluorescence (FDSS); % of choline EC20–EC90 response window; HEK293 expressing CHT LV-AA mutant; choline added at its EC20; activation, % at 10 µM; 91% of 2,500 active;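 active = primary screen active, with duplicate mean activation above negative control mean plus 3 SD, cut at about 11% in these data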
HEK293 MP dye – counter-screen for CHT activators: effect in parental HEK293 cells | 62% of 2,500 active | ratio readout change at 10 µM, hits read low | membrane potential dye fluorescence (FDSS); measured after EC20 choline addition | shares compounds with CHT allo act;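 active = duplicate-averaged ratio beyond 3 SD from buffer wells, up or down, though filed actives are nearly all decreases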
Active calls of the source: *; i = inactive; . = no result given. Only some compounds are listed: those with a hit (about 4.9% of all), similar ones and a draw of the others.

SMILES	Lipid droplet	HSF-1 act	HSF1 inhib	PHOSPHO1 inh	CHT allo act	CHT block	CHT activ conf	HEK293 MP dye
Cc1ccccc1/C=C/c1cccc[n+]1C	.	1.6	-7.0	-137.4	i	i	45.3*	-54.7*
CCC(C)c1ccc(C(C)NC(=S)NC2CCCCC2)cc1 (configuration not stated)	-5.3	19.6	2.8	-58.1	i	i	.	.
Cc1c(NC(=S)NC(=O)c2cccc3ccccc23)cccc1C(=O)O	12.8	-5.0	-5.3	36.4	i	i	.	.
Cc1cc(C(=O)CN2C(=O)C(=O)N(Cc3ccccc3)C2=O)c(C)n1-c1ccccc1F	0.8	-6.0	2.0	-22.6	i	i	.	.
CCN1CCN(c2ccc(S(=O)(=O)N3CCCCC3)cc2NC(=O)Cc2ccc(OC)cc2)CC1	-25.7	-2.1	-1.5	24.0	i	i	39.5*	-35.8*
Cc1cc(C)c2c(n1)nn1c(N3CCN(c4ccccc4)CC3)cc(C)nc21	.	-12.5	-0.2	-0.6	i	i	.	.
CC(C)CCN1C(Nc2ccccc2)=NC[C@@H]1Cc1ccccc1	-2.4	-4.4	1.0	-1.7	6.97*	i	20.9*	i
Cc1ccc(-c2ocnc2C(=O)Nc2ccccc2C(=O)N2CCCC2)cc1	-15.8	-4.2	-4.5	41.6	i	i	.	.
c1cncc(Nc2nc(-c3cccnc3)cs2)c1	.	-11.9	-1.7	-24.9	6.92*	i	42.5*	-45.1*
CCN1CCN(c2nc(-c3cccs3)nc3ccccc23)CC1	25.3	14.8	16.9	-13.5	7.08*	i	43.0*	-40.3*
C=CCn1c[n+](CC(=O)c2ccc(Br)s2)c2ccccc21	-10.3	4.2	3.3	36.3	i	i	45.2*	-27.2*
COc1ccc2c(c1)c1c3n2CCN(C)C3=NCC1	.	-18.8	1.4	20.1	i	i	52.8*	-60.2*
COc1ccc(-c2nc3n(c2C)CCC3)cc1	-40.0	3.5	4.4	-0.8	6.42*	i	56.7*	-62.9*
COc1ccc2[nH]c(=O)c(CNc3cccc(C)c3)cc2c1	.	-10.6	0.4	27.9	i	i	.	.
O=S(=O)(c1ccc(Cl)s1)N1CCc2ccccc2C1	.	3.9	22.8	7.7	i	i	.	.
Cc1cc(C)c(C(=O)/C=C/c2ccc3c(c2)OCO3)c(=O)[nH]1	8.4	7.8	3.1	49.0	i	i	.	.
CCCCNC(=S)N(Cc1c(C)noc1C)c1ccccc1	3.8	42.3	11.3	-6.2	i	i	.	.
O=C(NCc1cccnc1)c1cccn2c(=O)c3sccc3nc12	.	28.7	-2.2	27.0	7.78*	i	54.3*	-52.5*
CC(C)C[C@H](NC(=O)c1nc[nH]c1C(=O)N1CCc2ccccc2C1)C(=O)OC(C)(C)C	-3.0	3.0	0.1	22.1	i	i	.	.
c1ccc(Cc2nnc3sc(-c4cccnc4)nn23)cc1	-4.7	2.0	3.2	10.5	i	i	.	.
Cn1c(=O)c2c(nc(N3CCc4ccccc4C3)n2Cc2ccc(Br)cc2)n(C)c1=O	-7.9	14.3	0.3	-6.1	i	i	27.5*	-26*
CCOC(=O)c1c(C)oc2c1c(C(c1cccnc1)N1CCN(C)CC1)c(O)c1ccccc12 (configuration not stated)	8.9	.	.	-25.3	.	.	.	.
COc1ccc(CCn2c(=N)c(C(=O)NC3CCCCC3)cc3c(=O)n4ccccc4nc32)cc1	-1.7	19.4	3.5	18.1	i	i	42.7*	-48*
COc1ccc2c(c1OC)C(=O)OC2N1C(=O)CC[C@H]1C(=O)NCC1CCCO1 (some centres not stated)	-9.6	3.4	-3.7	18.2	i	i	.	.
Cc1ccc(C(=O)OC(C)CN2C(C)CCCC2C)cc1 (configuration not stated)	7.6	-19.4	-7.8	33.7	i	i	.	.
SMILES	Lipid droplet	HSF-1 act	HSF1 inhib	PHOSPHO1 inh	CHT allo act	CHT block	CHT activ conf	HEK293 MP dye
C(=N\Nc1nn2cnnc2c2ccccc12)/c1ccco1	22.2	0.4	-1.2	0.6	i	i	35.4*	-28.1*
COc1ccc(C)cc1NC(=O)Cn1cnnn1	-1.3	33.0	2.9	-15.8	i	i	.	.
CCOC(=O)Cn1c(C)cc(=O)c2cccc(C)c21	.	8.3	7.1	-3.3	i	i	52.9*	-73.6*
Cc1ccccc1-n1nc(CSc2nc3ccccc3[nH]2)c(-c2ccccc2)c1N	10.7	60.1*	23.1	-9.7	i	i	35.0*	i
COc1cc2c(cc1OC)-c1cc(OCCN3CCOCC3)nc(=O)n1CC2	.	-2.6	0.2	-14.6	6.47*	i	55.1*	-44.4*
CCCOC(=O)c1ccc(OCC(O)Cn2c(C)nc3ccccc32)cc1 (configuration not stated)	-2.3	4.9	1.3	2.0	.	.	.	.
O=C(NC1CCCC1)C(c1ccsc1)N(Cc1ccccc1)C(=O)Cc1cccs1 (configuration not stated)	.	27.4	5.4	54.2	6.86*	i	42.7*	i
Cn1cnnc1SCC(=O)NC1CCCc2ccccc21 (configuration not stated)	-1.1	-10.4	0.6	24.3	i	i	.	.
CC(C)OCCCN(CC(O)c1ccccc1)CC(O)c1ccccc1 (configuration not stated)	-25.2	-18.9	-2.2	-11.5	i	i	.	.
C#CCn1c(=NC(=O)c2ccc(Br)s2)sc2cc(NC(C)=O)ccc21	9.5	-15.0	-8.1	-0.9	i	i	.	.
COc1ccc(OC)c2nc(-c3ccncc3)ccc12	1.5	1.4	-6.3	15.9	i	i	51.7*	-52*
Cc1ccc2c(c1)sc1nc(=O)ccn12	.	-17.4	0.1	39.5	i	i	40.5*	-38.1*
CCC(C)NC(=O)CCC(=O)Nc1ccc2nc(N3CCOCC3)cc(C)c2c1 (configuration not stated)	.	-22.6	-10.7	16.2	7.94*	i	59.2*	-59.1*
CCn1cc(C(=O)OCC(=O)Nc2c(C)n(C)n(-c3ccccc3)c2=O)c(=O)c2ccc(C)nc21	.	-21.6	-2.5	-9.6	11.2*	i	78.5*	-72*
